Source: PubChem (several laboratories)
An excerpt weighted towards active compounds, which were near 2.4% of everything screened.
HKDC1 inhibitor = blocks human hexokinase HKDC1 activity; inhibition, % at 20 µM; 340,000 compounds, 0.16% hits; AID 493160; recombinant HKDC1, G6PDH/diaphorase resazurin coupled fluorescence; Q2TB90;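 active means inhibition above about 35% when tested at 20 µM, limit read from the data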;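 further: plate controls were DMSO wells with enzyme for no effect and DMSO wells lacking enzyme for full effect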
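Material – in-house recombinant HK5 (HKDC1) enzyme · Quantity – HKDC1 at 5 µg/mL · Buffer or medium – pH 8.0 Tris buffer with 10 mM MgCl2 · Reagent – glucose with 1 mM ATP · Dosing – single 20 µM dose · Times – reaction time 90 min, room temperature, protected from light · Technique – resorufin fluorescence at 613 nm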
APOBEC3G inh = inhibitors of human APOBEC3G DNA deaminase; Q9HC16; recombinant A3G, ssDNA deamination FAM/TAMRA fluorescence; inhibition, % at 20 µM; 330,000 compounds, 0.28% hits; AID 493012;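 active means inhibition of at least 40% at 20 µM, with no more than 30% in the related APOBEC3A deaminase screen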;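 further: plate controls were DMSO wells with A3G for no effect and wells lacking A3G enzyme for full effect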
Target sequence (Q9HC16 whole entry, looked up): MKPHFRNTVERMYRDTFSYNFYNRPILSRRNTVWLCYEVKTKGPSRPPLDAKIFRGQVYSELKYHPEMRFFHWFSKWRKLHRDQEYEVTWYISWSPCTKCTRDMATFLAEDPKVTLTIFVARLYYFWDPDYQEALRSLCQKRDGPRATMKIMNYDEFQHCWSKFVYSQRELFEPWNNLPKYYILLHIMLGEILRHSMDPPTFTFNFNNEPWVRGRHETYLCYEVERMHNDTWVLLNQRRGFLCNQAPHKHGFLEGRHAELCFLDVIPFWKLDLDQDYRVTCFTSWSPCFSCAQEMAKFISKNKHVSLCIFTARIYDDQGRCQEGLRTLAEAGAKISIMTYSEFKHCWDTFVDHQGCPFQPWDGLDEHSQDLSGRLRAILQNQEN
PfGluPho inh = PfG6PD (Plasmodium falciparum) enzyme inhibition | PfGluPho enzyme, NADPH resazurin-diaphorase fluorescence | inhibition, % at 20 µM | 350,000 compounds, 0.78% hits | AID 504690;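 active means inhibition reaching at least a set limit at 20 µM in the primary screen, cut at about 59% in these data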;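 further: 0% = DMSO wells with substrate and 100% = DMSO wells lacking glucose-6-phosphate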
UBC9 SUMO inh = SUMOylation inhibition; HTRF SUMOylation assay, SAE1/SAE2 + UBC9, in vitro; AID 2006; 290,000 compounds, 0.36% hits; inhibition, % at 35 µM; in the data active means inhibition above about 50%, passing the limit was not always enough
Target sequence (P63279 whole entry, looked up): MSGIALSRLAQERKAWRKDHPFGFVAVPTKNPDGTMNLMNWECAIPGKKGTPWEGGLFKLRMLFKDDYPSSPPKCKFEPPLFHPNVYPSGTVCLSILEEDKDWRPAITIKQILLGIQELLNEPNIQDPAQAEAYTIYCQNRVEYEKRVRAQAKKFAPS
M18AAP inhibitor = blocks P. falciparum M18 aspartyl aminopeptidase; recombinant PfM18AAP, H-Glu-NHMec fluorogenic cleavage; inhibition, % at 7.35 µM; 290,000 compounds, 1.2% hits;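 active means inhibition above the campaign mean inhibition over all tested compounds plus 3 SD, cut at about 28% in these data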;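 further: 0% = plate median of test compound wells and 100% = 2 mM ZnCl2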
A3A deaminase = human APOBEC3A DNA deaminase inhibition. recombinant A3A, FAM/TAMRA ssDNA deamination fluorescence. inhibition, % at 20 µM. 330,000 compounds, 0.41% hits. P31941. AID 493011;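 active means at least 40% inhibition at 20 µM here, with at most 30% in a related deaminase screen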;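 further: plate controls were A3A with DMSO for no effect and wells lacking A3A enzyme for full effect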
Target sequence (P31941 whole entry, looked up): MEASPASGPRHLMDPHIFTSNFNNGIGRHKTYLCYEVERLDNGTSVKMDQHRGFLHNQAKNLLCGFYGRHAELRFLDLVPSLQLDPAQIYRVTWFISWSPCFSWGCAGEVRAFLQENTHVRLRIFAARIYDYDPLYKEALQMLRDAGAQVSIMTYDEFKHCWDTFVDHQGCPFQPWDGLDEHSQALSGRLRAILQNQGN
PfG6PD confirm = confirmation of Plasmodium falciparum G6PD inhibitors; AID 504753; shares compounds with PfGluPho inh; inhibition, % at 20 µM; 2,400 compounds, 34% hits; recombinant PfGluPho, NADPH-diaphorase-resazurin fluorescence;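 active means inhibition of at least 50% at 20 µM in any single replicate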;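 further: 0% = DMSO with substrate and 100% = DMSO lacking glucose-6-phosphate substrate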
Diaph ctr 10uM = counter-screen for P. falciparum G6PD inhibitors: diaphorase inhibitors, oxidizers; shares compounds with PfGluPho inh; 820 compounds, 39% hits; diaphorase-coupled resazurin reduction, fluorescence, NADPH 10 uM; AID 504862; inhibition, % at 20 µM;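 active means average inhibition reaching 50% or more with the compound at 20 µM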;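 further: resorufin red fluorescence formed as diaphorase reduces resazurin using NADPH; 0% = DMSO with enzyme and 100% = DMSO without enzyme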
Diaph ctr 30uM = diaphorase inhibition or oxidation at 30 uM NADPH; shares compounds with PfGluPho inh; Diaphorase/resazurin coupled assay, resorufin fluorescence; inhibition, % at 20 µM; 820 compounds, 29% hits;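 active means inhibition averaging 50% or more, tested at 20 µM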;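 further: 0% = DMSO with enzyme and 100% = DMSO wells lacking diaphorase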
Active calls of the source: *; nt = not tested or not shown.

SMILES	HKDC1 inhibitor	APOBEC3G inh	PfGluPho inh	UBC9 SUMO inh	M18AAP inhibitor	A3A deaminase	PfG6PD confirm	others
Cc1noc(C)c1COC(=O)Cc1ccc(Cl)c(Cl)c1	1.6	-2.3	69.2*	-3.9	-7.7	-1.6	32.9
CCOC(=O)c1ccc(N=C2NC(=O)CS2)cc1	-2.5	-8.6	-12.6	31.6	12.9	-3.5	nt
CSC1SCC2C(=O)N(C)C(C(C)C)C(=O)OCC(NC(=O)c3cnc4ccccc4n3)C(=O)NC(C)C(=O)N(C)C1C(=O)N(C)C(C(C)C)C(=O)OCC(NC(=O)c1cnc3ccccc3n1)C(=O)NC(C)C(=O)N2C (stereo unspecified)	14.3	nt	59.3*	nt	nt	nt	8.2
O=[N+]([O-])c1cc(Cl)ccc1Sc1cccc2cccnc12	-0.1	-6.7	128.9*	-0.6	-12.7	3.6	89.7*	Diaph ctr 10uM=88.3*;Diaph ctr 30uM=82.1*
COc1ccc(CCC(=O)N(C)CC(=O)Nc2ccc(N3CCOCC3)cc2)cc1	-1.8	-10.2	3.5	-20.2	7.9	1.5	nt
CN1CC2=Cc3ccccc3OC23Oc2ccccc2C=C3C1	9.8	-1.1	119.8*	6.9	4.4	1.9	89.6*	Diaph ctr 10uM=86.1*;Diaph ctr 30uM=75.3*
C#CCOCCOCCOCCNc1nc(N2CCN(C(=O)CCCCCCCCCCNC(=O)[C@H](CCCCN)n3cc(CCO)nn3)CC2)nc(N2CCN(C(=O)CCCCCCCCCCNC(=O)[C@H](CCCCN)n3cc(C[C@@H](C)CC)nn3)CC2)n1	2.8	-7.5	77.0*	nt	nt	-7.9	11.8
COC(=O)C1=C(C(=O)OC)[C@@H]2Nc3ccccc3[C@@]23C[C@@H](C(=O)OC)N(C(=O)C2CCC2)C3=N1	-4.9	-7.0	0.0	nt	nt	-0.2	nt
CCOC(=O)Nc1ccc(C)cc1NC(=O)OCC	-5.8	-0.8	0.1	14.1	2.5	-0.4	nt
CCN1C(=O)N[C@@H](c2ccccc2)[C@H](C(=O)OC)[C@H]1C	-4.8	-5.8	-9.7	nt	nt	-4.4	nt
COc1cccc2c1C(=N)c1c(O)c3c(c(O)c1C2=O)CC(O)(C(C)=O)CC3OC1CC(N)C(O)C(C)O1 (stereo unspecified)	9.8	nt	59.5*	nt	nt	nt	20.1
COc1ccc(/C=C/C(=O)NCCC(=O)N2CCCN(C)CC2)cc1	0.7	-3.7	-25.5	22.8	-1.1	2.7	nt
CCN(C(=O)COC(=O)CSc1ccc([N+](=O)[O-])cc1)C1CCS(=O)(=O)C1 (stereo unspecified)	0.3	-7.2	59.8*	-15.1	3.6	-4.1	0.8
COc1ccccc1/C=N/NC(=O)c1ccc2c(c1)OCO2	3.9	18.2	-2.1	22.5	-7.8	1.6	nt
O=S(=O)(Cc1ccccc1)N(O)c1ccccc1	-0.5	-4.4	86.5*	-2.0	13.1	-6.4	84.3*	Diaph ctr 10uM=74.5*;Diaph ctr 30uM=52.7*
Cc1ccc(C(=O)O/N=C(\N)c2ccc(C(F)(F)F)cn2)cc1	-0.8	-5.1	12.9	-7.4	0.5	0.4	nt
Cc1sc2nc(SCC(=O)NCc3ccco3)n(-c3ccccc3)c(=O)c2c1C	-8.0	3.0	-6.2	-3.6	10.3	-2.0	nt
CC1(C)OC(C)(C)/C(=C\c2ccccc2[N+](=O)[O-])C1=O	-2.5	2.3	-7.6	6.4	5.8	-1.1	nt
O=C(Nc1sc2c(c1C(=O)O)CCC2)c1cccc(Cl)c1	4.9	-10.7	62.4*	9.8	-2.1	-4.9	35.0
Cc1nn(C)c(C(=O)N/N=C/c2cccc3ccccc23)c1Cl	-6.5	-2.3	76.1*	-7.2	2.4	4.9	38.8
O=C(CS(=O)(=O)c1ccc(Cl)cc1)NCc1ccccc1	-6.2	-3.0	9.3	3.9	1.6	-3.1	nt
O=S(=O)(Nc1cccc2ccccc12)c1cccs1	5.1	-4.7	33.8	-3.0	0.9	-1.8	nt
Cc1nc(C)c(-c2csc(Nc3ccc(S(N)(=O)=O)cc3)n2)s1	5.3	-4.5	38.7	-1.9	4.5	-4.3	nt
COC(=O)c1ccc(Cl)c(NC(=O)CN(c2ccccc2)S(=O)(=O)c2ccc(OC)cc2)c1	-2.5	-5.6	76.1*	12.9	-8.2	-2.4	-17.6
COc1ccc(C(=O)NCCCOc2cccnc2)cc1OC1CCN(C(C)=O)CC1	-5.1	13.6	1.9	2.0	1.3	0.5	nt
SMILES	HKDC1 inhibitor	APOBEC3G inh	PfGluPho inh	UBC9 SUMO inh	M18AAP inhibitor	A3A deaminase	PfG6PD confirm	others
O=C(Nc1ccccc1Cl)c1c(F)c(F)c(F)c(F)c1F	-4.1	-9.9	2.2	nt	8.1	-3.0	nt
Cc1cccc(C)c1NC(=S)N(Cc1ccccc1)Cc1cccs1	-4.6	-5.0	-3.3	-14.4	0.0	0.7	nt
CCOC(=O)C(C)Sc1nc(-c2cccs2)ccc1C#N (stereo unspecified)	-0.9	-0.5	78.4*	8.6	-1.2	4.0	2.1
COc1cc(NC(=O)Nc2cccc(Cl)c2)c(C(=O)O)cc1OC	-0.6	-3.6	-0.5	11.6	5.8	-4.7	nt
CCN(CC)CCCNC(=O)c1csc(Nc2cccc3ccccc23)n1	1.5	-3.4	17.2	1.8	15.5	-4.4	nt
CC1CC(OCC(O)CN2CCOCC2)CC(C)(C)C1 (stereo unspecified)	-7.8	-0.3	-5.6	14.5	-1.8	4.2	nt
Cc1ccccc1-c1coc2cc(O)ccc2c1=O	1.4	-0.5	-6.1	38.4	-4.7	1.5	nt
CCNC(=O)Nc1nc2ccccc2s1	1.6	-5.2	-9.1	9.0	5.7	0.5	nt
CC(=O)Nc1cc2c(cc1[N+](=O)[O-])-c1ccccc1C2O (stereo unspecified)	8.4	nt	80.9*	nt	nt	nt	83.4*	Diaph ctr 10uM=33.9;Diaph ctr 30uM=5.8
Cc1ccccc1N1CCN(C(=S)c2ccc(-c3cccc([N+](=O)[O-])c3)o2)CC1	-4.1	-8.8	2.5	-20.4	9.9	-5.3	nt
O=C(Nc1nnc(S(=O)(=O)N2CCCCC2)s1)c1ccc(Cl)cc1	0.0	-4.5	105.9*	1.7	3.5	-4.5	44.1*	Diaph ctr 10uM=59.3*;Diaph ctr 30uM=31.6
COc1ccc(Nc2nc(C)c(-c3ccccc3)s2)cc1	9.3	nt	75.7*	-29.7	1.1	nt	2.2
O=C(N/N=C/c1cc(Br)ccc1O)c1ccncc1	-26.4	-1.1	-25.6	41.3	-6.2	6.1	nt
COc1cccc(C(=O)Nc2nnc(S(=O)(=O)N3CCCC3)s2)c1	0.3	-5.0	93.5*	0.2	4.5	-1.4	70.8*	Diaph ctr 10uM=57.7*;Diaph ctr 30uM=51.1*
